The record followed here is PMC9382663 (Nature, 2022).

Where no end group is shown, it is not given here. [ ]: non-standard residue; d: D form. pS = N[C@@H](COP(=O)(O)O)C(=O)O

Assay [1] has as its system plasma antibody reactivity against EBNA1AA386–405. Description: Plasma ELISA with blocking of plasma IgG. Format: binding, human. The following applies: blocking peptide 10 μg/ml, 2 h RT; nine high-reactivity MS samples. In a few lines:
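384-well plates are coated overnight at 4°C with recombinant Protein G (2μg/ml) and washed 6x with PBST. Plasma (1:100) is bound overnight at 4°C, washed again, then blocked 2 h at RT with 10μg/ml peptide (scrambled control, EBNA1 AA386–405 or GlialCAM AA370–389 pSer376). Read-out is OD 450 nm normalized to the unblocked sample, with quadruplicate wells.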
(In general: An ELISA detects its analyte on a solid surface through an enzyme-linked reagent.)

The test system of assay [2] is experimental autoimmune encephalomyelitis (EAE). As to the kind of experiment: EAE after peptide immunization. Format: in vivo, SJL/J mice. The following applies: spinal cord histology, day 50; vs. scrambled peptide.
A further assay has as its system EBNA1AA386–405. As to the kind of experiment: Mouse plasma IgG ELISA against EBNA1 peptide. Format: in vivo, SJL/J mice. Conditions: immunized mice, plasma 1:100.
A further assay deals with GlialCAM ICD. As to the kind of experiment: Mouse plasma IgG ELISA against GlialCAM ICD. Conditions: immunized mice, plasma 1:100. Format: in vivo, SJL/J mice.
In assay [3] the test system is splenocytes and lymph node cells. Description: T cell proliferation by 3H-thymidine incorporation. Format: cell-based, mouse. The following applies: cells pooled from n=10 immunized mice. (In general: Incorporation of labelled thymidine or its analogues reports DNA synthesis.)
Assay [4] relates to mouse splenocytes and lymph node cells. As to the kind of experiment: Cytokine ELISA in cell culture supernatant. Format: cell-based. The following applies: cells of immunized mice re-stimulated with peptide.
Assay [5] has as its target unmutated ancestor of MS39p2w174 (germline) (human). Description: BLI.
The target in assay [6] is T1, biotinylated GlialCAM_(AA370–389 pSer376 pSer377) peptide (human) (UniProt Q14CZ8).
T1 sequence (peptide): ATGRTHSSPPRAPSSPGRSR
As to the kind of experiment: BLI. (Biolayer interferometry detects binding as a change in optical thickness at a sensor tip.)

Assay [7] concerns the target T2, biotinylated GlialCAM_(AA370–389 pSer376) peptide (human) (UniProt Q14CZ8).
T2 sequence (peptide): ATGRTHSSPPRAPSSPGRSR
Description: BLI.

Assay [8] addresses GlialCAM protein (bio-layer interferometry) (Homo sapiens, UniProt Q14CZ8). As to the kind of experiment: BLI.
The target in assay [9] is T3, biotinylated native GlialCAM_(AA370–389) peptide (Homo sapiens, UniProt Q14CZ8).
T3 chain: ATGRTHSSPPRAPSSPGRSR
Description: BLI.

In assay [10] the target is EBNA1 full-length protein AA1–641 (Epstein-Barr virus, strain ; …, UniProt P03211). As to the kind of experiment: BLI.
Sequence of EBNA1 full-length protein AA1–641 (P03211 whole entry, the tested form may be a part): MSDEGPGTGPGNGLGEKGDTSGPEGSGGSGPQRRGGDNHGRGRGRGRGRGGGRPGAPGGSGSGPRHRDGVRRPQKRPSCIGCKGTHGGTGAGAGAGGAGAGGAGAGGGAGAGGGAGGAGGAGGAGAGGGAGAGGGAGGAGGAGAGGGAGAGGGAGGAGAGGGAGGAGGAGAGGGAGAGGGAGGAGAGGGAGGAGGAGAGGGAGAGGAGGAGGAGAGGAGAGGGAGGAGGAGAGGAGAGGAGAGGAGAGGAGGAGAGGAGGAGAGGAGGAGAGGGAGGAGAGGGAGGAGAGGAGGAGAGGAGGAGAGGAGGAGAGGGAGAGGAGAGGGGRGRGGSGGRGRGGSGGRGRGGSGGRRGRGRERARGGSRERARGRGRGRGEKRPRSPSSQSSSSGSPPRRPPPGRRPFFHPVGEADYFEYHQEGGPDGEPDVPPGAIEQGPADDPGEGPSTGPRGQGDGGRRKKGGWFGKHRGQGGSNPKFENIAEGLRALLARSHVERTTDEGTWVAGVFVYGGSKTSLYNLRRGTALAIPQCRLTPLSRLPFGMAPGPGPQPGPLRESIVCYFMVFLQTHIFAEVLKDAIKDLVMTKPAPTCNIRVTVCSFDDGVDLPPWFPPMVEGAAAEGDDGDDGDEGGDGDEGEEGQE
Assay [11] concerns the target T4, biotinylated EBNA1_(AA386–405) peptide (Epstein-Barr virus, sequence as B95-8).
T4 chain: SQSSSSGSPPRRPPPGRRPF
Description: BLI.

Assay [12] concerns the target actin filament associated protein 1 (AFAP1) on the HuProt microarray (Homo sapiens (Human)., UniProt Q8N556). Description: peptide or protein array.
The target in assay [13] is T5, EBNA1_(AA386–405) 20mer peptide (Epstein-Barr virus).
T5 chain: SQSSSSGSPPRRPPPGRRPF
Description: ELISA.

Sequence of actin filament associated protein 1 (AFAP1) on the HuProt microarray (Q8N556 whole entry, the tested form may be a part): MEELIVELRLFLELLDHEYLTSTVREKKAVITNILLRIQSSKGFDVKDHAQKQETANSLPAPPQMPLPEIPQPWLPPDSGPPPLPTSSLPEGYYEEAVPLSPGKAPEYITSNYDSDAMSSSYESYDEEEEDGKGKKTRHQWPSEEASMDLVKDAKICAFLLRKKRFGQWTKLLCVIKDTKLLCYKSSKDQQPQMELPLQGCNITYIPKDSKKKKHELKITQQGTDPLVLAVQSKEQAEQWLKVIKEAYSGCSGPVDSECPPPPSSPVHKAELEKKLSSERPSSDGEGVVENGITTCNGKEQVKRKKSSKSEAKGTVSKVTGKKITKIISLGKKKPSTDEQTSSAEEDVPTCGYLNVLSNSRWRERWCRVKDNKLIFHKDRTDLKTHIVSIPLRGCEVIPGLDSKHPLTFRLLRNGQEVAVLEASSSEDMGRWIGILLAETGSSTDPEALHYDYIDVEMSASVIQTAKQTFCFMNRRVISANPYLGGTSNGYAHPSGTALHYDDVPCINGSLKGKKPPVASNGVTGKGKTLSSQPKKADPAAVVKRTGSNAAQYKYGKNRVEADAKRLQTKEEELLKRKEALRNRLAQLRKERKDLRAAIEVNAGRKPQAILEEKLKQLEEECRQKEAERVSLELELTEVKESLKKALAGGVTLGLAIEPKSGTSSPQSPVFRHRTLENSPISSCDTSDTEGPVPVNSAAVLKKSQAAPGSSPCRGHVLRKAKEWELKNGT

As to “GlialCAMAA370–389 pSer376: GlialCAM 20mer peptide phosphorylated at Ser376 (ATGRTH[pS]SPPRAPSSPGRSR)”, the “blocking of anti-EBNA1AA386–405 plasma reactivity” value in assay [1] was “inhibition”.

With SQSSSSGSPPRRPPPGRRPF [EBNA1AA386–405], in assay [2], the “CNS immune cell infiltration (H&E)” value is “enhanced CNS immune cell infiltration” and the “demyelination (Luxol Fast Blue)” value is “enhanced”. The “plasma IgG response to EBNA1AA386–405” value in the assay with EBNA1AA386–405 is reported as “robust antibody responses”. In addition, the “plasma IgG response to GlialCAM ICD” value with GlialCAM ICD is “robust antibody responses”. For the same molecule, in assay [3], the “CD4+ T cell response” value is recorded as “strong CD4+ T cell response”. In assay [4], the IL-17 secretion entry is listed as “suppressed”; the “secretion of IFN-γ, TNF, IL-12, IL-6 and IL-10” value is listed as “stimulated the secretion”.

B1: GlialCAM protein (bio-layer interferometry) (natural protein)
chain: VNITSPVRLIHGTVGKSALLSVQYSSTSSDRPVVKWQLKRDKPVTVVQSIGTEVIGTLRPDYRDRIRLFENGSLLLSDLQLADEGTYEVEISITDDTFTGEKTINLTVDVPISRPQVLVASTTVLELSEAFTLNCSHENGTKPSYTWLKDGKPLLNDSRMLLSPDQKVLTITRVLMEDDDLYSCMVENPISQGRSLPVKITVYRRSSLYIILSTGGIFLLVTLVTVCACWKPSKRKQKKLEKQNSLEYMDQNDDRLKPEADTLPRSGEQERKNPMALYILKDKDSPETEENPAPEPRSATEPGPPGYSVSPAVPGRSPGLPIRSARRYPRSPARSPATGRTHSSPPRAPSSPGRSRSASRTLRTAGVHIIREQDEAGPVEISA
In assay [5], B1 had a Kd of 10.5 nM.

B2: mAb MS39p2w174 (antibody, V domains shown)
VH: QVQLVESGGGLVKPGGSLRLSCVSSGFTFSNYWMSWVRQAPGGGLEWVANINQDGSEKYYVDSVKGRFTSSRDNTKNSLFLQLNSLRAEDTGIYYCTRDPPYFDNWGQGTLVTVSS
VL: DVVLTQSPLSLPVILGQPASISCRSSQSLVYSDGRTYLNWFQQRPGQSPRRLIYKISKRDSGVPERFSGSGSGTDFTLEISRVEAEDVGIYYCMQGSHWPVTFGQGTKVEIK
As for B2, the dissociation constant Kd in [6] was 3.73 nM; in assay [7] it was 6.1 nM; in [8], 0.19 nM; in assay [9], 302 nM; in [10], 1.99 nM; in assay [11], 2.67 nM. In addition, the binding result in [12] and in assay [13] was “binds” throughout.

For orientation: Kd means a measure of binding affinity in units of concentration.
